ChEMBL document CHEMBL1139755, “Synthesis and in vitro antibacterial activity of novel methylamino piperidinyl oxazolidinones” (2007)
≈ marks a conversion by molar mass, not a printed value.

What was measured:
[1] = system: Streptococcus pyogenes; experiment: Antibacterial activity against Streptococcus pyogenes ATCC 14289 by broth microdilution method
[2] = system: Bacillus subtilis; experiment: Antibacterial activity against Bacillus subtilis ATCC 6633 by broth microdilution method; type: functional
How it was run: (§1)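 Endpoint is the minimum inhibitory concentration, determined by broth microdilution against a panel of susceptible Gram-positive strains. Values are reported as a range spanning two concentrations (for example 8–16). Values above the top concentration tested are given as >16.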

[3] = system: Staphylococcus aureus; experiment: Antibacterial activity against Staphylococcus aureus ATCC 29213 by broth microdilution method; type: functional
How it was run: as §1

[4] = system: Staphylococcus aureus; experiment: Antibacterial activity against linezolid-resistant Staphylococcus aureus NRS 119 by broth microdilution method; type: functional
How it was run: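 Linezolid-resistant S. aureus strain obtained from NARSA; minimum inhibitory concentration found by broth microdilution and reported as a concentration range.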

[5] = system: Staphylococcus epidermidis; experiment: Antibacterial activity against Staphylococcus epidermidis ATCC 12228 by broth microdilution method; type: functional
How it was run: as §1

[6] = system: Staphylococcus aureus; experiment: Antibacterial activity against methicillin-resistant Staphylococcus aureus ATCC 700699 by broth microdilution method; type: functional
[7] = system: Staphylococcus aureus; experiment: Antibacterial activity against Staphylococcus aureus ATCC 25923 by broth microdilution method; type: functional
How it was run: as §1

[8] = system: Enterococcus faecalis; experiment: Antibacterial activity against Enterococcus faecalis ATCC 14506 by broth microdilution method; type: functional
How it was run: as §1

[9] = system: Enterococcus faecalis; experiment: Antibacterial activity against multidrug resistant Enterococcus faecalis ATCC 700802 by broth microdilution method; type: functional
[10] = system: Streptococcus pneumoniae; experiment: Antibacterial activity against multidrug-resistant Streptococcus pneumoniae ATCC 700904 by broth microdilution method; type: functional
[11] = system: Enterococcus faecium; experiment: Antibacterial activity against vancomycin-resistant Enterococcus faecium ATCC 700221 by broth microdilution method; type: functional
[12] = system: Enterococcus faecalis; experiment: Antibacterial activity against Enterococcus faecalis ATCC 29212 by broth microdilution method; type: functional
How it was run: as §1

[13] = system: Staphylococcus epidermidis; experiment: Antibacterial activity against Staphylococcus epidermidis ATCC 155 by broth microdilution method; type: functional
How it was run: as §1

[14] = system: Staphylococcus aureus; experiment: Antibacterial activity against Staphylococcus aureus ATCC 33592 by broth microdilution method; type: functional
How it was run: as §1

[15] = system: Staphylococcus aureus; experiment: Antibacterial activity against Staphylococcus aureus ATCC 33591 by broth microdilution method; type: functional
How it was run: as §1

SMILES	MIC [1] [µg/mL]	MIC [2] [µg/mL]	MIC [3] [µg/mL]	MIC [4] [µg/mL]	MIC [5] [µg/mL]	MIC [6] [µg/mL]	MIC [7] [µg/mL]	MIC [8] [µg/mL]	MIC [9] [µg/mL]	MIC [10] [µg/mL]	MIC [11] [µg/mL]	MIC [12] [µg/mL]	MIC [13] [µg/mL]	MIC [14] [µg/mL]	MIC [15] [µg/mL]
CC(=O)NC[C@H]1CN(c2ccc(N(C)C3CCN(C(=O)/C=C/c4ccc5c(c4)OCO5)CC3)c(F)c2)C(=O)O1	> 16	2 (≈ 3.71 µM)	> 16	> 16	8 (≈ 14.9 µM)	> 16	> 16	> 16	> 16	> 16	> 16	8 (≈ 14.9 µM)	> 16	> 16	8 (≈ 14.9 µM)
CC(=O)NC[C@H]1CN(c2ccc(N(C)C3CCNCC3)c(F)c2)C(=O)O1	> 16	> 16	> 16	> 16	> 16	> 16	> 16	> 16	> 16	> 16	> 16	> 16	> 16	> 16	> 16
CC(=O)NC[C@H]1CN(c2ccc(N(C)C3CCN(C(=O)/C=C/c4ccco4)CC3)c(F)c2)C(=O)O1	> 16	2 (≈ 4.13 µM)	> 16	> 16	> 16	8 (≈ 16.5 µM)	> 16	> 16	> 16	> 16	8 (≈ 16.5 µM)	> 16	> 16	> 16	> 16
CC(=O)NC[C@H]1CN(c2ccc(N(C)C3CCN(C(=O)/C=C/c4ccccc4)CC3)c(F)c2)C(=O)O1	8 (≈ 16.2 µM)	2 (≈ 4.04 µM)	8 (≈ 16.2 µM)	> 16	8 (≈ 16.2 µM)	8 (≈ 16.2 µM)	8 (≈ 16.2 µM)	> 16	8 (≈ 16.2 µM)	8 (≈ 16.2 µM)	4 (≈ 8.09 µM)	> 16	4 (≈ 8.09 µM)	4 (≈ 8.09 µM)	8 (≈ 16.2 µM)
CC(=O)NC[C@H]1CN(c2ccc(N(C)C3CCN(C(=O)/C=C/c4ccc(O)cc4)CC3)c(F)c2)C(=O)O1	8 (≈ 15.7 µM)	2 (≈ 3.92 µM)	> 16	> 16	8 (≈ 15.7 µM)	4 (≈ 7.83 µM)	8 (≈ 15.7 µM)	> 16	8 (≈ 15.7 µM)	8 (≈ 15.7 µM)	8 (≈ 15.7 µM)	4 (≈ 7.83 µM)	8 (≈ 15.7 µM)	> 16	8 (≈ 15.7 µM)
CC(=O)NC[C@H]1CN(c2ccc(N(C)C3CCN(C(=O)/C=C/c4ccc([N+](=O)[O-])o4)CC3)c(F)c2)C(=O)O1	2 (≈ 3.78 µM)	0.5 (≈ 0.944 µM)	2 (≈ 3.78 µM)	2 (≈ 3.78 µM)	1 (≈ 1.89 µM)	1 (≈ 1.89 µM)	2 (≈ 3.78 µM)	4 (≈ 7.55 µM)	8 (≈ 15.1 µM)	0.25 (≈ 0.472 µM)	1 (≈ 1.89 µM)	2 (≈ 3.78 µM)	0.25 (≈ 0.472 µM)	1 (≈ 1.89 µM)	1 (≈ 1.89 µM)
CC(=O)NC[C@H]1CN(c2ccc(N(C)C3CCN(C(=O)/C=C/c4ccc([N+](=O)[O-])cc4)CC3)c(F)c2)C(=O)O1	> 16	4 (≈ 7.41 µM)	> 16	> 16	8 (≈ 14.8 µM)	8 (≈ 14.8 µM)	> 16	> 16	> 16	> 16	> 16	> 16	8 (≈ 14.8 µM)	> 16	> 16
CC(=O)NC[C@H]1CN(c2ccc(N(C)C3CCN(C(=O)/C=C/C4CCCCC4)CC3)c(F)c2)C(=O)O1	> 16	8 (≈ 16 µM)	8 (≈ 16 µM)	> 16	> 16	4 (≈ 7.99 µM)	8 (≈ 16 µM)	8 (≈ 16 µM)	8 (≈ 16 µM)	8 (≈ 16 µM)	8 (≈ 16 µM)	> 16	8 (≈ 16 µM)	8 (≈ 16 µM)	> 16
CC(=O)NC[C@H]1CN(c2ccc(N(C)C3CCN(C(=O)/C=C/c4c[nH]c5ccccc45)CC3)c(F)c2)C(=O)O1	8 (≈ 15 µM)	2 (≈ 3.75 µM)	> 16	> 16	4 (≈ 7.5 µM)	2 (≈ 3.75 µM)	8 (≈ 15 µM)	> 16	8 (≈ 15 µM)	8 (≈ 15 µM)	8 (≈ 15 µM)	8 (≈ 15 µM)	4 (≈ 7.5 µM)	> 16	8 (≈ 15 µM)
CC(=O)NC[C@H]1CN(c2ccc(N(C)C3CCN(C(=O)/C=C/c4ccc(CO)o4)CC3)c(F)c2)C(=O)O1	> 16	> 16	> 16	> 16	> 16	> 16	> 16	> 16	> 16	> 16	> 16	> 16	> 16	> 16	> 16
CC(=O)NC[C@H]1CN(c2ccc(N3CCN(C(=O)CO)CC3)c(F)c2)C(=O)O1 [EPEREZOLID]	0.25 (≈ 0.634 µM)	0.5 (≈ 1.27 µM)	2 (≈ 5.07 µM)	> 16	2 (≈ 5.07 µM)	1 (≈ 2.54 µM)	2 (≈ 5.07 µM)	2 (≈ 5.07 µM)	1 (≈ 2.54 µM)	0.25 (≈ 0.634 µM)		2 (≈ 5.07 µM)			1 (≈ 2.54 µM)
CC(=O)NC[C@H]1CN(c2ccc(N3CCOCC3)c(F)c2)C(=O)O1 [LINEZOLID]	0.5 (≈ 1.48 µM)	1 (≈ 2.96 µM)		> 16	2 (≈ 5.93 µM)	1 (≈ 2.96 µM)	1 (≈ 2.96 µM)						1 (≈ 2.96 µM)		1 (≈ 2.96 µM)
CC(=O)NC[C@H]1CN(c2ccc(N3CCN(Cc4ccc([N+](=O)[O-])o4)CC3)c(F)c2)C(=O)O1 [RANBEZOLID]	2 (≈ 4.33 µM)	0.25 (≈ 0.542 µM)	1 (≈ 2.17 µM)	> 16	0.5 (≈ 1.08 µM)	0.5 (≈ 1.08 µM)	1 (≈ 2.17 µM)	2 (≈ 4.33 µM)	1 (≈ 2.17 µM)	0.25 (≈ 0.542 µM)	2 (≈ 4.33 µM)		0.25 (≈ 0.542 µM)	1 (≈ 2.17 µM)	1 (≈ 2.17 µM)
